Assay results from ChEMBL document CHEMBL1914431, “Discovery of a novel series of nonacidic benzofuran EP1 receptor antagonists” (Bioorg Med Chem Lett, 2011).
In brackets after ≈: the same amount, converted by molar mass. Each block holds one molecule with its values, some of them ahead of it. Activity calls are given as the source filed them. The rule behind the calls is not given here.

Tests used:
[1] = biological target: T1, Prostaglandin E2 receptor EP1 subtype (Homo sapiens, UniProt P34995); test: Displacement of [3H]GW875240X from human prostanoid EP1 receptor expressed in CHO-K1 cells after 45 mins by topcount liquid scintillation counting; format: cell-based
T1 sequence (P34995 whole entry): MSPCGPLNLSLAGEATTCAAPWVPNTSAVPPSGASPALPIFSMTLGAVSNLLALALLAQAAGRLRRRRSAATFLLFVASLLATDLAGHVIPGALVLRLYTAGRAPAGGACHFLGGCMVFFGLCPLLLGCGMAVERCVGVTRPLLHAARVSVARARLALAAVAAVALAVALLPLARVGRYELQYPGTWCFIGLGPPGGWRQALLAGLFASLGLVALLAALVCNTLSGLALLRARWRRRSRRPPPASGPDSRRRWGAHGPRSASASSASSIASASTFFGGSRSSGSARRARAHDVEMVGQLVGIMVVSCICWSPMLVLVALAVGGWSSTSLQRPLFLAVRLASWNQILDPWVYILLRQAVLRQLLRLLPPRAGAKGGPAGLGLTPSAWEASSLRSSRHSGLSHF
Outline: (§1)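 Radioligand binding at the EP1 receptor. Either [3H]-GW875240X or [3H]-PGE2 is the displaced ligand. Values are pIC50, means of at least three experiments.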

[2] = biological target: T1, Prostaglandin E2 receptor EP1 subtype; test: Displacement of [3H]PGE2 from human prostanoid EP1 receptor expressed in CHO-K1 cells after 30 mins by topcount liquid scintillation counting; format: cell-based; outline: as §1
[3] = tested on: Rattus norvegicus; test: Analgesic activity in rat assessed as reversal of complete Freund's adjuvant-induced inflammatory pain at 30 mg/kg, po after 1 hr post dose relative to 10 mg/kg of celecoxib; format: functional, organism-based
Outline: (§2)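 Rat CFA inflammatory pain model. Oral dosing in 1% methylcellulose. Hypersensitivity reversal is read by weight bearing, at 1 h post-dose. The 5 mg/kg study was also read at 3 h. Dose-response groups were 3, 10 and 30 mg/kg, or 1, 3 and 10 mg/kg, with ED50 derived. Celecoxib at 10 mg/kg po served as the standard.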

[4] = tested on: Liver microsomes; test: Intrinsic clearance in human liver microsomes; format: ADME, Microsome
[5] = Solubility of the compound in simulated gastric fluid after 1 hr; format: physicochemical
Outline: (§3)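 Solubility is measured after 1 h in water, SGF, FaSSIF and FeSSIF, in µg/mL.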

[6] = Solubility of the compound in fasted state simulated intestinal fluid after 1 hr; format: physicochemical; outline: as §3
[7] = Solubility of the compound in fed state simulated intestinal fluid after 1 hr; format: physicochemical; outline: as §3
[8] = Lipophilicity, log D of compound at pH 7.4 by shake flask method; format: physicochemical; conditions: buffer
Outline: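 Log D is determined by the shake flask method at pH 7.4.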

[9] = tested on: P-gp; test: Permeability across MDCK cells expressing p-gp; format: ADME, cell-based, Canis lupus familiaris; conditions: dog, MDCK-MDR1; read-out: permeability
Outline: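 MDCK cells. Passive permeability is reported as Pexact (nm/sec), and efflux ratio is used to assess Pgp substrate status.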

[10] = tested on: P-gp; test: Efflux ratio of the compound in MDCK cells expressing p-gp; format: ADME, cell-based, Canis lupus familiaris; conditions: dog, MDCK-MDR1
Outline: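 MDCK cell monolayers were used to measure permeability. The efflux ratio is reported alongside exact permeability (Pexact, nm/sec) and was used to judge whether the compound is a Pgp substrate.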

[11] = tested on: Rattus norvegicus; test: Analgesic activity in po dosed rat assessed as reversal of complete Freund's adjuvant-induced inflammatory pain after 1 hr post dose; format: functional; outline: as §2
[12] = Blood clearance in rat at 1 mg/kg, iv; format: ADME, organism-based; design: dose 1 mg/kg, route intravenous
[13] = Volume of distribution at steady state in rat at 1 mg/kg, iv; format: ADME, organism-based; design: dose 1 mg/kg, route intravenous; conditions: in vivo, read-out: Vdss
[14] = Half life in rat at 1 mg/kg, iv; format: ADME, organism-based; design: dose 1 mg/kg, route intravenous; conditions: in vivo
[15] = Oral bioavailability in rat at 3 mg/kg; format: ADME, organism-based; conditions: in vivo
Outline: (§4)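 Rat oral pharmacokinetics at 3 mg/kg in 1% (w/v) aqueous methylcellulose. Bioavailability and half-life are derived.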

[16] = Half life in rat at 3 mg/kg, po; format: ADME, organism-based; design: dose 3 mg/kg, route oral; conditions: in vivo; outline: as §4
[17] = Drug level in blood of rat complete Freund's adjuvant-induced inflammatory pain model at 3 mg/kg, po after 1 hr; format: ADME, organism-based; design: dose 3 mg/kg, route oral; conditions: read-out: Drug uptake
Outline: (§5)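 Blood and brain samples are taken from CFA rats after oral dosing in 1% methylcellulose. Sampling is at 1 h post-dose, and at 3 h in the 5 mg/kg study. Concentrations are in µM or nM, n = 7 or n = 6 for blood and n = 3 for brain. The brain:blood ratio is calculated from the same rats.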

[18] = Drug level in blood of rat complete Freund's adjuvant-induced inflammatory pain model at 10 mg/kg, po after 1 hr; format: ADME, organism-based; design: dose 10 mg/kg, route oral; conditions: read-out: Drug uptake; outline: as §5
[19] = Drug level in blood of rat complete Freund's adjuvant-induced inflammatory pain model at 30 mg/kg, po after 1 hr; format: ADME, organism-based; design: dose 30 mg/kg, route oral; conditions: read-out: Drug uptake; outline: as §5
[20] = Drug level in brain of rat complete Freund's adjuvant-induced inflammatory pain model at 30 mg/kg, po after 1 hr; format: ADME, organism-based; design: dose 30 mg/kg, route oral; conditions: read-out: Drug uptake; outline: as §5
[21] = Ratio of drug level in brain to blood in rat complete Freund's adjuvant-induced inflammatory pain model at 30 mg/kg, po after 1 hr; format: ADME, organism-based; design: dose 30 mg/kg, route oral; conditions: read-out: BBR; outline: as §5
[22] = tested on: Rattus norvegicus; test: Analgesic activity in rat assessed as reversal of complete Freund's adjuvant-induced inflammatory pain at 5 mg/kg, po after 1 hr post dose; format: functional, organism-based; design: dose 5 mg/kg; outline: as §2
[23] = tested on: Rattus norvegicus; test: Analgesic activity in rat assessed as reversal of complete Freund's adjuvant-induced inflammatory pain at 5 mg/kg, po after 3 hrs post dose; format: functional, organism-based; design: dose 5 mg/kg; outline: as §2
[24] = Ratio of drug level in brain to blood in rat complete Freund's adjuvant-induced inflammatory pain model at 5 mg/kg, po after 3 hrs; format: ADME, organism-based; design: dose 5 mg/kg, route oral; conditions: read-out: BBR; outline: as §5
[25] = Solubility of the compound in water after 1 hr; format: physicochemical; outline: as §3
[26] = tested on: Rattus norvegicus; test: Analgesic activity in rat assessed as reversal of complete Freund's adjuvant-induced inflammatory pain at 10 mg/kg, po after 1 hr post dose; format: functional; outline: as §2
[27] = tested on: Blood; test: Fraction unbound in blood of po dosed rat complete Freund's adjuvant-induced inflammatory pain model; format: ADME, organism-based; conditions: in vivo
[28] = Ratio of drug level in brain to blood in rat complete Freund's adjuvant-induced inflammatory pain model at 10 mg/kg, po after 1 hr; format: ADME, organism-based; design: dose 10 mg/kg, route oral; conditions: read-out: BBR; outline: as §5
[29] = Drug level in brain of rat complete Freund's adjuvant-induced inflammatory pain model at 10 mg/kg, po after 1 hr; format: ADME, organism-based; design: dose 10 mg/kg, route oral; conditions: read-out: Drug uptake; outline: as §5
[30] = tested on: Rattus norvegicus; test: Analgesic activity in rat chronic joint pain model at 30 mg/kg, po bid; format: functional, organism-based; design: dose 30 mg/kg
Outline: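 Rat joint pain model of chronic inflammatory pain. Oral dosing b.i.d. at 1, 3, 10 and 30 mg/kg, or at 0.3, 1, 3 and 10 mg/kg. Reversal of hypersensitivity is scored, with statistical significance testing, and ED50 is calculated.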

[31] = tested on: Brain; test: Fraction unbound in brain of po dosed rat complete Freund's adjuvant-induced inflammatory pain model; format: ADME, organism-based; conditions: in vivo

SMILES: Cc1cc(NC(=O)C2(F)CCNCC2)nn1Cc1cc(Cl)cc2cc(-c3ccccc3)oc12
IC50 [1]: 0.0398 µM

SMILES: Cc1cc(C(=O)O)nn1Cc1cc(Cl)cc2cc(C3CC3)oc12
IC50 [1]: 0.0501 µM

SMILES: Cc1cc(C(=O)N[C@H]2CC[C@H](O)CC2)nn1Cc1cc(Cl)cc2cc(-c3ccccc3)oc12
IC50 [1]: 0.00794 µM

SMILES: Cc1cc(C(=O)O)nn1Cc1cc(Cl)cc2nc(C(C)C)cn12
IC50 [2]: > 1 µM

SMILES: Cc1cc(C(=O)NN2CCOCC2)nn1Cc1cc(Cl)cc2cc(-c3ccccc3)oc12
IC50 [1]: 0.01 µM
CL [4]: 1.1 mL/min/g
solubility at 1 h [25]: 171 µg/mL (≈ 379 µM)
solubility at 1 h [5]: 227 µg/mL (≈ 503 µM)
solubility at 1 h [6]: 382 µg/mL (≈ 847 µM)
logD [8]: 3
clearance [12]: 22 mL/min/kg
Vd [13]: 3.5 L/kg
half-life [14]: 2.1 h
Activity [26]: 49%
Fu [27]: 0.662%
Kp at 1 h [28]: 1.7
concentration at 1 h [29]: 3.97 µM
Activity [30]: Active
concentration at 1 h [18]: 2.34 µM
Fu [31]: 0.17%

SMILES: CCCc1cc2cc(Cl)cc(Cn3nc(C(=O)O)cc3C)c2o1
IC50 [1]: 0.0251 µM

SMILES: Cc1cc(C(=O)NC(C)C)nn1Cc1cc(Cl)cc2cc(-c3ccccc3)oc12
IC50 [1]: 0.01 µM

SMILES: Cc1cc(C(=O)O)nn1Cc1cc(Cl)cc2oc(C(C)C)cc12
IC50 [1]: 0.251 µM

SMILES: Cc1cc(-c2nc3ccccc3[nH]2)nn1Cc1cc(Cl)cc2cc(C(C)C)oc12
IC50 [2]: 0.0501 µM

SMILES: Cc1cc(NC(=O)C2CCNCC2)nn1Cc1cc(Cl)cc2cc(-c3ccccc3)oc12
IC50 [1]: 0.1 µM

More lines, main results first:

IC50 [2]: 0.794 µM
SMILES: Cc1cc(C(=O)NC2CCNCC2)nn1Cc1cc(Cl)cc2cc(C(C)C)oc12

IC50 [2]: 0.0501 µM
CL [4]: 1.1 mL/min/g
solubility at 1 h [5]: 1 µg/mL (≈ 2.4 µM)
solubility at 1 h [6]: 5 µg/mL (≈ 12 µM)
solubility at 1 h [7]: 71 µg/mL (≈ 170 µM)
logD [8]: 2.6
Papp [9]: 67.1 ×10⁻⁶ cm/s
efflux ratio [10]: 0.9
clearance [12]: 85 mL/min/kg
Vd [13]: 3 L/kg
half-life [14]: 0.5 h
bioavailability [15]: 19%
half-life [16]: 1.7 h
concentration at 1 h [17]: 1.95 µM
concentration at 1 h [18]: 5.61 µM
concentration at 1 h [19]: 10.2 µM
concentration at 1 h [20]: 11.3 µM
Kp at 1 h [21]: 1.05
Kp at 3 h [24]: 1.15
SMILES: Cc1cc(C(=O)NN2CCOCC2)nn1Cc1cc(Cl)cc2cc(C(C)C)oc12
Activity [3]: Active
ED50 [11]: 14.7 mg/kg
Activity [22]: Active
Activity [23]: inactive

IC50 [1]: 0.002 µM
SMILES: Cc1cc(C(=O)O)nn1Cc1cc(Cl)cc2cc(-c3ccccc3)oc12

IC50 [1]: > 1 µM
SMILES: Cc1cc(C(=O)O)nn1Cc1cc(Cl)cn2nc(C(C)C)cc12

IC50 [2]: 0.0631 µM
SMILES: CNCc1ccc(NC(=O)c2cc(C)n(Cc3cc(Cl)cc4cc(C(C)C)oc34)n2)cc1
